# Laboratory results taken from ChEMBL document CHEMBL1125041, “New inhibitors of renin that contain novel phosphostatine Leu-Val replacements” (J Med Chem, 1990).
# Assays:
# [1] = molecular target: Pepsin A (Sus scrofa) (UniProt P00791); assay: In vitro inhibitory activity against porcine pepsin was determined at 10e-5 M
# [2] = molecular target: T1, Cathepsin D (Bos taurus) (UniProt P80209); assay: Tested for inhibition of Cathepsin D from bovine was determined at 10e-5 M
# T1 sequence (whole entry): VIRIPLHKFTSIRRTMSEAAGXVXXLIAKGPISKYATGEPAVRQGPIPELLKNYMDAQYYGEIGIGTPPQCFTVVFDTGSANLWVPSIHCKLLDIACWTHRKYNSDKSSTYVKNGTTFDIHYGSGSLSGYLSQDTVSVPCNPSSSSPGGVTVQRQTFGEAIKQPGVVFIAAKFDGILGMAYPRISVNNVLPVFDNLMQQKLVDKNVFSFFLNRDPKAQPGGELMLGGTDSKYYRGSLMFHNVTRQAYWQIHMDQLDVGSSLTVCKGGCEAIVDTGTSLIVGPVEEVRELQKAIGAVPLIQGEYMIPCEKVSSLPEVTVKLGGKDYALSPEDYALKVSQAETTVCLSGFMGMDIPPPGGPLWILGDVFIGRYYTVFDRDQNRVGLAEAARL
# [3] = molecular target: T2, Renin (Homo sapiens, UniProt P00797); assay: Inhibition of purified human renal renin at pH 6.
# T2 sequence (P00797 whole entry): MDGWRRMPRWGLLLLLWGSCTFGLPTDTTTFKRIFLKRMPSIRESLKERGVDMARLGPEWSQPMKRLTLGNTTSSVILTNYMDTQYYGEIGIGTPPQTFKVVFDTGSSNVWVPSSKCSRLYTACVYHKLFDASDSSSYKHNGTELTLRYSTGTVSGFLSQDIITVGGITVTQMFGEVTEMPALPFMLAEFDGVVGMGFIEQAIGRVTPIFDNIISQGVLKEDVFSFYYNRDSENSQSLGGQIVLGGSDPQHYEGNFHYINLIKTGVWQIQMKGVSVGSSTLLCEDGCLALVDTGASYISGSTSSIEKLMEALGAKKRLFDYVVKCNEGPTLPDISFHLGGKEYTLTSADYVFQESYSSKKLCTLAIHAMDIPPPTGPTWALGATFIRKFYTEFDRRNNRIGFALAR
# In short: (§1)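 Purified human renal renin enzyme assay at pH 6.0, following a previously described method. IC50 values were determined. Where IC50 exceeded 10^-6 M, no IC50 was determined and percent inhibition was reported at the stated concentration.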
# [4] = molecular target: T3, Renin (Homo sapiens) (UniProt P00797); assay: The compound was tested in vitro for inhibition of purified human renal renin at pH 6 and a concentration of 10e-6 M; in short: as §1
# T3 sequence (whole entry): T2 sequence (P00797 whole entry)
# [5] = molecular target: T1, Cathepsin D (Bos taurus); assay: Tested for inhibition of Cathepsin D from bovine at a concentration of 10e-5 M
# [6] = molecular target: Pepsin A (Sus scrofa) (UniProt P00791); assay: Inhibitory activity against Porcine pepsin at a concentration of 10e-5 M
# Chain of Pepsin A (Sus scrofa) (P00791 60-385 limits assumed): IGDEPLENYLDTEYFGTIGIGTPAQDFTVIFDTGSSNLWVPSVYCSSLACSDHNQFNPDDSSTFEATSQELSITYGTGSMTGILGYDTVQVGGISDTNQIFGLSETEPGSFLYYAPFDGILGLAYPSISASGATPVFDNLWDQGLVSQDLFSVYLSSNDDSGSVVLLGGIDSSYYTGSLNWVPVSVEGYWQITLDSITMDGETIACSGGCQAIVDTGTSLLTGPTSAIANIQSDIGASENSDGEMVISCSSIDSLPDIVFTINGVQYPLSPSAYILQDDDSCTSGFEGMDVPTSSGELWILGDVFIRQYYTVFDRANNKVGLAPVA
Structure (SMILES),IC50 [3] [nM],also measured
COP(=O)(C[C@H](O)[C@H](CC1CCCCC1)NC(=O)[C@H](CC(C)C)NC(=O)[C@H](Cc1ccccc1)NC(=O)OC(C)(C)C)OC,20,inhibition [1]: 21%; inhibition [2]: 86%
COP(=O)(C[C@@H](O)[C@H](CC1CCCCC1)NC(=O)[C@H](Cc1c[nH]cn1)NC(=O)[C@H](Cc1ccccc1)NC(=O)OC(C)(C)C)OC,90,–
COP(=O)(C[C@H](O)[C@H](CC1CCCCC1)NC(=O)[C@H](Cc1c[nH]cn1)NC(=O)[C@H](Cc1ccccc1)NC(=O)CC(C)(C)C)OC,47,inhibition [1]: 3%; inhibition [2]: 6%
CCOC(=O)N[C@@H](Cc1ccccc1)C(=O)N[C@@H](Cc1c[nH]cn1)C(=O)N[C@@H](CC1CCCCC1)[C@@H](O)CP(=O)(OC)OC,50,inhibition [1]: 4%; inhibition [2]: 0%
COP(=O)(C[C@H](O)[C@H](CC(C)C)NC(=O)[C@H](Cc1c[nH]cn1)NC(=O)[C@H](Cc1ccccc1)NC(=O)OC(C)(C)C)OC,5100,–
CC(C)(C)OC(=O)N[C@@H](Cc1ccccc1)C(=O)N[C@@H](Cc1c[nH]cn1)C(=O)N[C@@H](CC1CCCCC1)[C@@H](O)CP(C)(C)=O (stereo in doubt; 24),–,inhibition [4]: 49%
COP(=O)(C[C@H](O)[C@H](Cc1ccccc1)NC(=O)[C@H](Cc1c[nH]cn1)NC(=O)[C@H](Cc1ccccc1)NC(=O)OC(C)(C)C)OC,1500,–
CC(C)OP(=O)(C[C@H](O)[C@H](CC1CCCCC1)NC(=O)[C@H](Cc1c[nH]cn1)NC(=O)[C@H](Cc1ccccc1)NC(=O)OC(C)(C)C)OC(C)C,1500,–
COP(=O)(C[C@H](O)[C@H](CC1CCCCC1)NC(=O)[C@H](Cc1c[nH]cn1)NC(=O)[C@H](Cc1ccccc1)NC(=O)OC(C)(C)C)OC,39,–
CC(C)(C)OC(=O)N[C@@H](Cc1ccccc1)C(=O)N[C@@H](Cc1c[nH]cn1)C(=O)N[C@@H](CC1CCCCC1)[C@@H](O)CP(C)(C)=O (stereo in doubt; 23),–,inhibition [4]: 24%
CC(C)(C)OC(=O)N[C@@H](Cc1ccccc1)C(=O)N[C@@H](Cc1c[nH]cn1)C(=O)N[C@@H](CC1CCCCC1)[C@@H](O)CP1(=O)OCCCO1,80,inhibition [1]: 2%; inhibition [2]: 0%
COP(=O)(CC(O)[C@H](Cc1ccccc1)NC(=O)[C@H](C)NC(=O)C(Cc1ccccc1)NC(=O)OC(C)(C)C)OC (stereo partly specified),15000,–
COP(=O)(C[C@@H](O)[C@H](Cc1ccccc1)NC(=O)[C@H](Cc1c[nH]cn1)NC(=O)[C@H](Cc1ccccc1)NC(=O)OC(C)(C)C)OC,4000,–
COP(=O)(O)C[C@H](O)[C@H](CC1CCCCC1)NC(=O)[C@H](CC(C)C)NC(=O)[C@H](Cc1ccccc1)NC(=O)OC(C)(C)C,350,–
CCCCOP(=O)(C[C@H](O)[C@H](CC1CCCCC1)NC(=O)[C@H](Cc1c[nH]cn1)NC(=O)[C@H](Cc1ccccc1)NC(=O)OC(C)(C)C)OCCCC,400,–
CCOP(=O)(C[C@H](O)[C@H](CC1CCCCC1)NC(=O)[C@H](Cc1c[nH]cn1)NC(=O)[C@H](Cc1ccccc1)NC(=O)OC(C)(C)C)OCC,72,inhibition [5]: 0%; inhibition [6]: 0%
